For one test, the target named is T1, Adenosine receptor A1 (Rattus norvegicus, UniProt P25099).
T1 sequence (P25099 whole entry): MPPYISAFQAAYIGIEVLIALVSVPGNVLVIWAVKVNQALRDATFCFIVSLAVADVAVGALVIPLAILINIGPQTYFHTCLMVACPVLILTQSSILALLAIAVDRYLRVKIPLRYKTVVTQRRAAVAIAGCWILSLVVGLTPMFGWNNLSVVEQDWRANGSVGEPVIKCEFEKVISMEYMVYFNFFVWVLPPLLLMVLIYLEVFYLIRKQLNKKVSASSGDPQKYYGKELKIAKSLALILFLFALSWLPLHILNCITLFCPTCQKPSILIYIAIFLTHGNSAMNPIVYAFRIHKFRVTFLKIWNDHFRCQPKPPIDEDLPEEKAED
Nature of the test: Binding affinity towards adenosine A1 receptor using [3H]N-cyclohexyladenosine in rat whole brain membranes. Format: cell membranes. The procedure, abridged:
(§1)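 Radioligand displacement on rat membranes: A1 used [3H]N6-cyclohexyladenosine ([3H]CHA) with whole-brain membranes, and A2 used [3H]NECA with striatal membranes. The procedure follows an earlier report. Each value is the mean of three or more independent experiments.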

A further test concerns the target Adenosine A2 receptor (Rattus norvegicus, UniProt P29276+P30543). The test is described as follows: Binding affinity against Adenosine-2 receptor with [3H]-NECA in rat striatal membranes. In kind it is cell membranes. The method in brief:
as §1

The target of test [1] is Adenosine receptors; A1 & A2 (Rattus norvegicus) (UniProt P29276+P25099+P30543). The test is described as follows: Ratio of Ki at A2 and A1 receptors. In kind it is protein assay.

Results on 15 compounds are retold here after ChEMBL document CHEMBL1124099, “[1,2,4]Triazolo[4,3-a]quinoxalin-4-amines: a new class of A1 receptor selective adenosine antagonists” (J Med Chem, 1988).

With `CCc1nnc2c(NC3CCC3)nc3ccccc3n12`, the Ki on Adenosine receptor A1 is 58 nM; on Adenosine A2 receptor it was 1.71 µM. In addition, the Ratio in test [1] was 29.

Consider `CCCc1nnc2c(NC3CCCC3)nc3ccccc3n12`, for which the values for the Ki on Adenosine receptor A1 and on Adenosine A2 receptor were 39 nM and 1.83 µM, respectively. Besides, the Ratio in test [1] stood at 47.

As to `CCc1nnc2c(NCC(C)O)nc3ccccc3n12` (stereo not given), the Ki on Adenosine receptor A1 is 330 nM; on Adenosine A2 receptor, 22 µM. For the same compound, the Ratio in test [1] is 67.

Take `CCc1nnc2c(NC3CCCCC3)nc3ccccc3n12`: the Ki is 80 nM on Adenosine receptor A1 and 4 µM at Adenosine A2 receptor. In addition, the Ratio in test [1] amounted to 50.

Consider `CCN(CC)c1nc2ccccc2n2cnnc12`, for which the Ki on Adenosine receptor A1 stood at 8900 nM; on Adenosine A2 receptor, 18.8 µM. Also, in test [1], the Ratio turned out to be 2.1.

Consider `CC(C)Nc1nc2ccccc2n2cnnc12`, for which the Ki at Adenosine receptor A1 is 2300 nM; on Adenosine A2 receptor it was 7 µM. Besides, the Ratio in test [1] was 3.

Regarding `FC(F)(F)c1nnc2c(NC3CCCC3)nc3ccccc3n12`, the inhibition constant Ki on Adenosine receptor A1 was determined as 7.3 nM; at Adenosine A2 receptor, 1.01 µM. Moreover, the Ratio in test [1] was 138.

In the case of `CCc1nnc2c(NC(C)C)nc3ccccc3n12`, the Ki was determined as 240 nM on Adenosine receptor A1 and 4.2 µM at Adenosine A2 receptor. Further, the Ratio in test [1] stood at 17.5.

Turning to `CCc1nnc2c(Nc3ccccc3)nc3ccccc3n12`, the figures for the Ki at Adenosine receptor A1 and at Adenosine A2 receptor were 630 nM and 11.8 µM, respectively. The Ratio in test [1] came to 18.7.

With `Cc1nnc2c(NC3CCCC3)nc3ccccc3n12`, the Ki on Adenosine receptor A1 was determined as 34 nM; at Adenosine A2 receptor, 2.7 µM. The Ratio in test [1] was determined as 79.

Regarding `CCc1nnc2c(NC3CC4CCC3C4)nc3ccccc3n12` (stereo not given), the Ki at Adenosine receptor A1 is 44 nM; at Adenosine A2 receptor it was 6.1 µM. In test [1], the Ratio was 139.

Take `CCCCc1nnc2c(NC3CCCC3)nc3ccccc3n12`: the Ki on Adenosine receptor A1 was 55 nM; on Adenosine A2 receptor, above 10 µM. Further, the Ratio in test [1] is above 182.

As for `CCc1nnc2c(NC3CCCC3)nc3ccccc3n12`, the inhibition constant Ki was determined as 28 nM at Adenosine receptor A1 and 3 µM at Adenosine A2 receptor. In addition, the Ratio in test [1] was 107.

Turning to `c1ccc2c(c1)nc(NC1CCCC1)c1nncn12`, the figures for the Ki on Adenosine receptor A1 and at Adenosine A2 receptor were 181 nM and 6.7 µM, respectively. Moreover, the Ratio in test [1] was 37.

Take `CCc1nnc2c(NC3CC3)nc3ccccc3n12`: the Ki came to 260 nM on Adenosine receptor A1 and 4.5 µM at Adenosine A2 receptor. Further, in test [1], the Ratio was 17.3.

One may read the Ki as a measure of affinity in units of concentration, obtained from inhibition or displacement. A high value points to a looser hold on the target.
